The values that follow come from ChEMBL document CHEMBL5038657, “Discovery of Novel Inhibitors of Uridine Diphosphate-N-Acetylenolpyruvylglucosamine Reductase (MurB) from Pseudomonas aeruginosa, an Opportunistic Infectious Agent Causing Death in Cystic Fibrosis Patients” (J Med Chem, 2022).

Test [1] concerns Pseudomonas aeruginosa. The experiment in a line: Binding affinity to Pseudomonas aeruginosa MurB assessed as change in melting temperature at 1 mM by differential scanning fluorimetry. In a few lines:
(§1)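 Recombinant Pa MurB (E. coli BL21(DE3)-expressed, SUMO tag cleaved; MurB–FAD complex) at 10 μM in 25 mM Tris–HCl pH 8.0, 150 mM NaCl, 5X SyproOrange with ligand in DMSO-d6. Ramped 25–95 °C in 0.5 °C steps of 30 s. ΔTm taken against DMSO-d6 reference, with NADP+ as positive control. Ligand at 5.0 mM run once (n = 1); at 1.0 mM run in triplicate (n = 3).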

The test system of test [2] is Pseudomonas aeruginosa. Put plainly: Binding affinity to Pseudomonas aeruginosa MurB assessed as change in melting temperature at 5 mM by differential scanning fluorimetry. In a few lines:
as §1

Test [3] in a line: Binding affinity to Pseudomonas aeruginosa MurB assessed as dissociation constant at 3 mM by isothermal titration calorimetry.

In the case of `O=C(O)CCc1cccc(Cl)c1`, the ΔTm worked out at 0.5 °C in test [1] and 1 °C in test [2].
As to `Cc1ccccc1-n1c(C)cc(C(=O)O)c1C`, the ΔTm in test [1] came to 2 °C.
On the same count and under the same terms, the value for `Cc1c(C(=O)O)cc(CCO)n1-c1ccccc1` was 2 °C; that for `O=C(O)c1cnn(-c2ccccc2)c1CO` was 0.2 °C.
On to `O=C(O)COc1ccc(Cl)c(Cl)c1`, for which the ΔTm in test [1] amounted to 1 °C; in test [2], 1.5 °C.
For the compound `Cc1cccc(C)c1-n1ncc(C(=O)NS(=O)(=O)c2ccccc2)c1C(F)(F)F`, the ΔTm in test [1] was 3 °C.
As to `NC(=O)C1=CN([C@@H]2O[C@H](COP(=O)(O)OP(=O)(O)OC[C@H]3O[C@@H](n4cnc5c(N)ncnc54)[C@H](OP(=O)(O)O)[C@@H]3O)[C@@H](O)[C@H]2O)C=CC1`, the ΔTm in test [1] came to 3 °C.
Take `Cc1ccc(C)c(-n2ncc(C(=O)O)c2C(F)(F)F)c1`: the ΔTm in test [1] is 2 °C. In test [3], the Kd came to 138 µM.
With `Cc1cc(C(=O)O)n[nH]1`, the ΔTm in test [1] amounted to 0 °C; in test [2] it was 1 °C.
`Cc1cc(C(=O)O)c(C(F)(F)F)n1-c1ccccc1`: in test [1], the ΔTm came out at 2 °C. In addition, in test [3], the Kd stood at 112 µM.
For the compound `O=C(O)c1cnn(-c2cccnc2)c1C(F)(F)F`, the ΔTm in test [1] was 0.3 °C.
Still for that read-out and setting: as for `Cc1cc([N+](=O)[O-])ccc1-n1ncc(C(=O)O)c1C(F)(F)F`, the figure is 1.7 °C.
Same read-out and setting: as for `Cc1ccccc1-n1ncc(C(=O)O)c1C(F)(F)F`, the figure is 2 °C.
`O=C(O)c1cnn(-c2ccc(Cl)c(Cl)c2)c1C(F)(F)F`: the ΔTm in test [1] came out at 2.3 °C. Besides, the Kd in test [3] amounted to 26.1 µM.
On to `O=C(O)c1cnn(-c2ccccc2F)c1C(F)(F)F`, for which, in test [1], the ΔTm stood at 1 °C.
On the same count and under the same terms, the value for `Cc1ccc(-n2ncc(C(=O)O)c2C(F)(F)F)c(C)c1` was 2.3 °C; that for `O=C(O)c1cnn(-c2ccc(C(F)(F)F)cc2)c1C(F)(F)F` was 1 °C; that for `Cc1cccc(-n2ncc(C(=O)O)c2C(F)(F)F)c1C` was 2 °C.
Same read-out and setting: as for `Cc1c(C(=O)O)nnn1-c1ccccc1`, the figure is 0.5 °C.
On the same count and under the same terms, as for `Cc1cc(C(=O)O)c(C)n1-c1ccc(Cl)cc1`, the figure is 1.5 °C; as for `NC(=O)c1ccc[n+]([C@@H]2O[C@H](COP(=O)(O)OP(=O)(O)OC[C@H]3O[C@@H](n4cnc5c(N)ncnc54)[C@H](OP(=O)(O)O)[C@@H]3O)[C@@H](O)[C@H]2O)c1`, 3.5 °C.
Regarding `Cc1cc(C(=O)O)c(C)n1-c1cccc(Cl)c1`, in test [1], the ΔTm amounted to 1.5 °C.
Turning to `Cc1cccc(C)c1-n1ncc(C(=O)NS(=O)(=O)c2cccc(Br)c2)c1C(F)(F)F`, in test [1], the ΔTm stood at 1.3 °C.
With `Cc1c(C(=O)O)cnn1-c1ccccc1`, the ΔTm amounted to 0.5 °C in test [1] and 1.5 °C in test [2].
Regarding `N#CCc1nc2ccccc2s1`, the ΔTm in test [1] stood at 0 °C; in test [2] it was 1 °C.
As to `Cc1c(C(=O)NS(=O)(=O)Cc2ccccc2)cnn1-c1ccccc1`, the ΔTm in test [1] was found to be 0 °C.
Same read-out and setting: as for `Cc1c(-n2c(C)cc(C(=O)O)c2C)ccc(Cl)c1Cl`, the figure is 4 °C; as for `O=C(O)c1cnn(-c2ccncc2)c1C(F)(F)F`, 0 °C; as for `Cc1c(C(=O)NCc2ccccc2)cnn1-c1ccccc1`, 0 °C.
On the same count and under the same terms, as for `O=C(O)c1cnn(-c2ccccc2)c1O`, the figure is 0.7 °C.
With `O=C(O)Cc1ccccc1`, the ΔTm in test [1] stood at 0 °C; in test [2], 1 °C.
On to `CN1C(=O)C(=O)c2ccccc21`, for which the ΔTm in test [1] came out at 1 °C; in test [2], 4 °C.
Regarding `O=C(NS(=O)(=O)c1ccccc1)c1cnn(-c2ccccc2)c1C(F)(F)F`, in test [1], the ΔTm was 1 °C.
For `Cc1c(-n2c(C)cc(C(=O)O)c2C(F)(F)F)ccc(Cl)c1Cl`, the ΔTm in test [1] amounted to 2.7 °C. Further, the Kd in test [3] was 11.4 µM.
For `NC(=O)c1cccc(-n2ncc(C(=O)O)c2C(F)(F)F)c1`, in test [1], the ΔTm was 0.5 °C.
With `Cc1cc(C(=O)O)c(C)n1Cc1cccs1`, the thermal shift (ΔTm) in test [1] was 1.5 °C; in test [2] it was 2 °C.
For `NCc1ccc2sccc2c1`, the values for the ΔTm in test [1] and in test [2] were 0 °C and 1 °C, respectively.
As to `O=C(O)c1cnn(-c2ccccc2)c1C(F)(F)F`, the ΔTm in test [1] came to 1 °C.
Consider `Cc1cc(Cl)c(Cl)cc1-n1c(C)cc(C(=O)O)c1C`, for which, in test [1], the ΔTm worked out at 3.5 °C. In addition, the Kd in test [3] is 24.1 µM.
Regarding `CS(=O)(=O)NC(=O)c1cnn(-c2ccccc2)c1C(F)(F)F`, the ΔTm in test [1] came out at 0.5 °C.
Take `Cc1cc(CC(=O)O)on1`: the ΔTm turned out to be 0 °C in test [1] and 1 °C in test [2].
Consider `Cc1cc(C(=O)O)c(C)n1-c1ccc(Cl)c(Cl)c1`, for which, in test [1], the ΔTm was determined as 2.3 °C.
Still for that read-out and setting: as for `Cc1cccc(C)c1-n1c(C)cc(C(=O)O)c1C`, the figure is 3 °C.
Regarding `Cc1cc(C(=O)O)c(C)n1-c1ccccc1`, in test [1], the ΔTm amounted to 2 °C. In addition, in test [3], the Kd worked out at 110 µM.
In the case of `NC(=O)c1cnn(-c2ccccc2)c1C(F)(F)F`, in test [1], the ΔTm was 0 °C.
As to `Cc1nc(C(=O)O)c(C)n1-c1ccccc1`, in test [1], the ΔTm was found to be 0.7 °C.
Still for that read-out and setting: as for `O=C(O)c1cnn(-c2cccs2)c1C(F)(F)F`, the figure is 0.3 °C; as for `CCOC(=O)c1cnn(-c2ccccc2Cl)c1C(F)(F)F`, 0 °C.
As for `O=C1Nc2ccccc2C1=O`, the ΔTm in test [1] turned out to be 1 °C; in test [2], 3.5 °C.
`Nc1c(C(=O)O)cnn1-c1ccccc1`: the ΔTm in test [1] came out at 0 °C.
Turning to `NCc1ccc2[nH]ccc2c1`, the ΔTm in test [1] was 0.2 °C; in test [2], 1 °C.
Regarding `Cc1c(-n2ncc(C(=O)O)c2C(F)(F)F)ccc(Cl)c1Cl`, the ΔTm in test [1] is 3.7 °C. Besides, in test [3], the Kd is 11.3 µM.
As to `O=C(O)c1cnn(-c2ccccc2Cl)c1C(F)(F)F`, the ΔTm in test [1] is 1.5 °C. Besides, in test [3], the Kd was determined as 148 µM.
In the case of `O=C(O)Cc1ccc(Cl)c(Cl)c1`, the ΔTm in test [1] stood at 1 °C; in test [2], 1.5 °C.
On to `Cc1ccccc1-n1c(C)cc(C(=O)O)c1C(F)(F)F`, for which, in test [1], the ΔTm was 2.5 °C.
As to `Cc1cc(Cl)c(Cl)cc1-n1ncc(C(=O)NS(=O)(=O)c2ccccc2)c1C(F)(F)F`, in test [1], the ΔTm is 2.7 °C. Moreover, the Kd in test [3] was found to be 12 µM.
On to `O=C(O)c1cnn(-c2ccccc2Br)c1C(F)(F)F`, for which, in test [1], the ΔTm was determined as 2 °C.
Same read-out and setting: as for `O=C(O)c1cnn(Cc2ccccc2)c1C(F)(F)F`, the figure is 1 °C.
The same measure, in the same setting: the value for `Cc1cc(Cl)c(Cl)cc1-n1ncc(C(=O)O)c1C(F)(F)F` was 5 °C.
Consider `O=C(O)c1ccc(Cl)c(Cl)c1`, for which the ΔTm in test [1] was determined as 0.5 °C; in test [2], 1 °C.
In the case of `Cc1cc(Cl)c(Cl)cc1-n1c(C)cc(C(=O)O)c1C(F)(F)F`, the ΔTm in test [1] amounted to 4.7 °C.
The same measure, in the same setting: the value for `O=C(O)c1cnn(-c2ccccc2C(F)(F)F)c1C(F)(F)F` was 1 °C; that for `O=C(O)c1cnn(-c2c(Cl)cccc2Cl)c1C(F)(F)F` was 2.5 °C.
Still for that read-out and setting: the value for `Cc1cccc(C)c1-n1ncc(C(=O)O)c1C(F)(F)F` was 2.5 °C.
On the same count and under the same terms, as for `O=C(O)c1cnn(Cc2cccs2)c1C(F)(F)F`, the figure is 1 °C.
